Measured values: ChEMBL document CHEMBL1121581, “4-Piperazinyl-10H-thieno[2,3-b][1,5]benzodiazepines as potential neuroleptics” (J Med Chem, 1980)

How the values were obtained:
[1] = test system: Mus musculus; test: Hypothermia in mice after peroral administration; type: functional
[2] = Lethal dose in mice after perorla administration; type: toxicity, organism-based; settings: mouse, in vivo, po
[3] = test system: Rattus norvegicus; test: Ability to block a conditioned avoidance response; Dose administered perorally is 50 mg/kg.; type: functional; settings: route oral
How it was run: (§1)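 Lilly Wistar rats (120–130 g) trained in a shuttle box to cross on a 5-s buzzer, with mild shock if no response within 1 s of buzzer end. Only rats with a high conditioned response were used. Groups of five were dosed orally 1 h 50 min before the session, then habituated 10 min and tested 20 min. Shocks were scored as % of stimuli and graded 0–5.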

[4] = test system: Rattus norvegicus; test: Compound was assessed for its ability to produce catalepsy in rats; Dose administered perorally is 25 mg/kg; Group score is 16-30; type: functional; settings: route oral
How it was run: (§2)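 Groups of eight Lilly Wistar rats (180–190 g) were dosed orally, then checked at 0.5, 1, 1.5, 2, 3, 4 and 5 h. Front paws were placed on a 1.5-cm rod 7 cm above the table, and hold time was recorded up to 20 min. Each rat was scored 0–5 and its maximum scores were summed per group (maximum 40), then graded 0–4.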

[5] = test system: Rattus norvegicus; test: Compound was assessed for its ability to block a conditioned avoidance response; Dose administered perorally is 10 mg/kg; 51-75%block; type: functional; settings: route oral; how it was run: as §1
[6] = test system: Rattus norvegicus; test: Compound was assessed for its ability to produce catalepsy in rats; Dose administered perorally is 50 mg/kg; Group score is 0-3; type: functional; settings: route oral; how it was run: as §2
[7] = test system: Rattus norvegicus; test: Compound was assessed for its ability to block a conditioned avoidance response; Dose administered perorally is 50 mg/kg; 76-99%block; type: functional; settings: route oral; how it was run: as §1
[8] = test system: Rattus norvegicus; test: Compound was assessed for its ability to produce catalepsy in rats; Dose administered perorally is 50 mg/kg; Group score is 8-15; type: functional; settings: route oral; how it was run: as §2
[9] = test system: Rattus norvegicus; test: Compound was assessed for its ability to produce catalepsy in rats; Dose administered perorally is 20 mg/kg; Group score is 8-15; type: functional; settings: route oral; how it was run: as §2
[10] = test system: Rattus norvegicus; test: Compound was assessed for its ability to block a conditioned avoidance response; Dose administered perorally is 10 mg/kg; no significant effect (0-25%block); type: functional; settings: route oral; how it was run: as §1
[11] = test system: Rattus norvegicus; test: Compound was assessed for its ability to produce catalepsy in rats; Dose administered perorally is 8 mg/kg; Group score is 4-7; type: functional; settings: route oral; how it was run: as §2
[12] = test system: Rattus norvegicus; test: Compound was assessed for its ability to block a conditioned avoidance response; Dose administered perorally is 8 mg/kg; 31-50%block; type: functional; settings: route oral; how it was run: as §1
[13] = test system: Rattus norvegicus; test: Compound was assessed for its ability to produce catalepsy in rats; Dose administered perorally is 10 mg/kg; Group score is 4-7; type: functional; settings: route oral; how it was run: as §2
[14] = test system: Rattus norvegicus; test: Compound was assessed for its ability to block a conditioned avoidance response; Dose administered perorally is 10 mg/kg; 31-50%block; type: functional; settings: route oral; how it was run: as §1
[15] = test system: Rattus norvegicus; test: Compound was assessed for its ability to block a conditioned avoidance response; Dose administered perorally is 50 mg/kg; 26-30%block; type: functional; settings: route oral; how it was run: as §1
[16] = test system: Rattus norvegicus; test: Compound was assessed for its ability to produce catalepsy in rats; Dose administered perorally is 50 mg/kg; Group score is 4-7; type: functional; settings: route oral; how it was run: as §2
[17] = test system: Rattus norvegicus; test: Compound was assessed for its ability to block a conditioned avoidance response; Dose administered intraperitoneally is 50 mg/kg; no significant effect (0-25%block); type: functional; settings: route intraperitoneal
[18] = test system: Rattus norvegicus; test: Compound was assessed for its ability to block a conditioned avoidance response; Dose administered perorally is 25 mg/kg; no significant effect (0-25%block); type: functional; settings: route oral; how it was run: as §1
[19] = test system: Rattus norvegicus; test: Compound was assessed for its ability to block a conditioned avoidance response; Dose administered perorally is 20 mg/kg; 76-99%block; type: functional; settings: route oral; how it was run: as §1
[20] = test system: Rattus norvegicus; test: Compound was assessed for its ability to block a conditioned avoidance response; Dose administered perorally is 10 mg/kg; 26-30%block; type: functional; settings: route oral; how it was run: as §1
[21] = test system: Rattus norvegicus; test: Compound was assessed for its ability to produce catalepsy in rats; Dose administered perorally is 10 mg/kg; Group score is 8-15; type: functional; settings: route oral; how it was run: as §2
[22] = test system: Rattus norvegicus; test: Compound was assessed for its ability to produce catalepsy in rats; Dose administered perorally is 16 mg/kg; Group score is 4-7; type: functional; settings: route oral; how it was run: as §2
[23] = test system: Rattus norvegicus; test: Compound was assessed for its ability to block a conditioned avoidance response; Dose administered perorally is 40 mg/kg; 26-30%block; type: functional; settings: route oral; how it was run: as §1

Row | SMILES | EDmin [1] [mg/kg] | LD50 [2] [mg/kg] | Activity [3] | also measured
1 | CCc1cc2c(s1)Nc1ccc(F)cc1N=C2N1CCCCC1 | 12.5 | > 200 | 0 | 
2 | CCc1cc2c(s1)Nc1cc(F)c(F)cc1N=C2N1CCN(C)CC1 | 6.25 | 300 |  | Activity [4]: 3; Activity [5]: 3
3 | CN1CCN(C2=Nc3cc(F)ccc3Nc3sc(-c4ccccc4)cc32)CC1 | 50 | > 400 | 0 | Activity [6]: 0
4 | CCc1cc2c(s1)Nc1ccc(F)cc1N=C2NCCN1CCN(c2ccccc2)CC1 | >400 | > 800 | 0 | Activity [6]: 0
5 | CCc1cc2c(s1)Nc1ccc(S(C)(=O)=O)cc1N=C2N1CCN(C)CC1 | >400 | > 400 | 0 | 
6 | CCc1cc2c(s1)Nc1ccccc1N=C2N1CCN(Cc2ccccc2)CC1 | 200 | > 400 |  | Activity [7]: 4; Activity [8]: 2
7 | CCCN1CCN(C2=Nc3ccccc3Nc3sc(CC)cc32)CC1 | 25 | > 200 |  | Activity [9]: 2; Activity [10]: 0
8 | CCc1cc2c(s1)Nc1ccc(Cl)cc1N=C2N1CCN(C)CC1 | 6.25 | 50 |  | Activity [11]: 1; Activity [12]: 2
9 | CCCCCCc1cc2c(s1)Nc1ccc(F)cc1N=C2N1CCN(C)CC1 | 100 | > 400 | 0 | 
10 | CCc1cc2c(s1)Nc1ccc(Cl)cc1C(N1CCN(C)CC1)=N2 | 50 | > 100 | 0 | 
11 | CCc1cc2c(s1)Nc1ccccc1N=C2N1CCN(CC)CC1 | 50 | 200 |  | Activity [13]: 1; Activity [14]: 2
12 | CCc1cc2c(s1)Nc1ccc(Cl)cc1N=C2N1CCNCC1 | 50 | > 400 | 0 | Activity [6]: 0
13 | OCCN1CCN(CC/C=C2\c3ccccc3Sc3ccc(C(F)(F)F)cc32)CC1 [E-FLUPENTIXOL] | >400 | > 400 |  | Activity [15]: 1; Activity [6]: 0
14 | CC(O)c1cc2c(s1)Nc1ccc(F)cc1N=C2N1CCN(C)CC1 (stereo not drawn) | 25 | > 400 |  | Activity [7]: 4; Activity [16]: 1
15 | CCc1cc2c(s1)Nc1ccc(S(=O)(=O)N(C)C)cc1N=C2N1CCN(C)CC1 | >800 | > 800 | 0 | 
16 | CCc1cc2c(s1)Nc1ccc(F)cc1N=C2N1CCN(c2ccccc2)CC1 | >400 | > 400 |  | Activity [17]: 0
17 | CN(C)CCCN1c2ccccc2Sc2ccc(Cl)cc21 [CHLORPROMAZINE] | 6.25 | 400 |  | Activity [13]: 1; Activity [5]: 3
18 | CCc1cc2c(s1)Nc1ccccc1C(N1CCN(C)CC1)=N2 | 100 | > 200 |  | Activity [18]: 0
19 | CCc1cc2c(s1)Nc1ccc(F)cc1N=C2N1CCN(CCO)CC1 | 50 | 400 |  | Activity [13]: 1; Activity [19]: 4
20 | CCc1cc2c(s1)Nc1ccc(F)cc1N=C2N1CCN(C)CC1.O=C(O)/C=C\C(=O)O | 6.25 | 200 |  | Activity [11]: 1; Activity [12]: 2
21 | CCc1cc2c(s1)Nc1ccc(F)cc1N=C2N1CCN(Cc2ccc(Cl)cc2)CC1 | >400 | > 400 | 0 | Activity [6]: 0
22 | CCc1cc2c(s1)Nc1ccc(F)cc1N=C2N1CCN(c2cccc(Cl)c2)CC1 | >400 | > 400 |  | Activity [17]: 0

Row | SMILES | EDmin [1] [mg/kg] | LD50 [2] [mg/kg] | Activity [3] | also measured
23 | CCc1cc2c(s1)Nc1ccccc1N=C2N1CCN(CCO)CC1 | 25 | > 400 |  | Activity [9]: 2; Activity [19]: 4
24 | CCCN1CCN(C2=Nc3cc(F)ccc3Nc3sc(CC)cc32)CC1 | 6.25 | > 100 |  | Activity [10]: 0
25 | CCc1cc2c(s1)Nc1ccc(F)cc1N=C2NCCO | 200 | > 800 | 0 | Activity [6]: 0
26 | CN1CCN(C2=Nc3ccccc3Nc3sc(C(C)(C)C)cc32)CC1 | 12.5 | 400 |  | Activity [10]: 0
27 | CN1CCN(C2=Nc3cc(F)ccc3Nc3sc(C(C)(C)C)cc32)CC1 | 12.5 | > 400 |  | Activity [13]: 1; Activity [20]: 1
28 | Cc1cc2c(s1)Nc1ccc(F)cc1N=C2N1CC[N+](C)([O-])CC1 | 6.25 | 200 |  | Activity [21]: 2; Activity [5]: 3
29 | CCc1cc2c(s1)Nc1ccc(SC)cc1N=C2N1CCN(C)CC1 | 100 | > 200 | 0 | 
30 | CCc1cc2c(s1)Nc1ccccc1N=C2N1CCNCC1 | 100 | 800 | 0 | 
31 | CCc1cc2c(s1)Nc1cc(F)cc(F)c1N=C2N1CCN(C)CC1 | 25 | 600 |  | Activity [15]: 1; Activity [16]: 1
32 | Cc1cc2c(s1)Nc1ccc(F)cc1N=C2N1CCNCC1 | 100 | 400 |  | Activity [15]: 1
33 | CCOC(=O)N1CCN(C2=Nc3ccccc3Nc3sc(CC)cc32)CC1 | 50 | > 400 | 0 | 
34 | CCc1cc2c(s1)Nc1ccccc1N=C2N1CCN(C)CC1 | 25 | 150 |  | Activity [22]: 1; Activity [14]: 2
35 | Cc1csc2c1C(N1CCN(C)CC1)=Nc1cc(F)ccc1N2 | 25 | > 200 |  | Activity [18]: 0
36 | CCOC(=O)N1CCN(C2=Nc3cc(F)ccc3Nc3sc(C)cc32)CC1 | >400 | > 400 | 0 | 
37 | CC(=O)c1cc2c(s1)Nc1ccccc1C(N1CCN(C)CC1)=N2 | 200 | > 400 |  | Activity [23]: 1
38 | CN1CCN(C2=Nc3cc(F)ccc3Nc3sc4c(c32)CCCC4)CC1 | 100 | > 400 | 0 | 
39 | CCc1cc2c(s1)Nc1ccc(F)cc1N=C2NCCN1CCOCC1 | 200 | 400 |  | Activity [17]: 0
40 | CCc1cc2c(s1)Nc1ccc(F)cc1N=C2N1CCN(c2cccc(C(F)(F)F)c2)CC1 | >400 | 400 |  | Activity [17]: 0
41 | CCOC(=O)N1CCN(C2=Nc3cc(F)ccc3Nc3sc(CC)cc32)CC1 | 100 | > 800 | 0 | Activity [6]: 0
42 | CCc1cc2c(s1)Nc1ccc([N+](=O)[O-])cc1N=C2N1CCN(C)CC1 | 50 | > 400 |  | Activity [18]: 0
43 | CCc1cc2c(s1)Nc1ccc(F)cc1N=C2NCCCN1CCOCC1 | 400 | 800 |  | Activity [17]: 0
44 | CCc1cc2c(s1)Nc1ccc(F)cc1N=C2N1CCOCC1 | >400 | > 400 | 0 | 
